Broadly, the Papp is the rate of passage across a membrane or cell layer, normalised by area and donor concentration.

A short description of data set [1]: Drug metabolism in cynomolgus monkey liver microsomes assessed as 4-(2,5-Dimethyl-4-oxo-3,4-dihydroimidazo[5,1-f ][1,2,4]triazin-7-yl)-1-methyl-5-(5-(trifluoromethyl)pyridin-2-yl)-1H-pyrazole-3-carbaldehyde formation at 20 uM after 1.2 hrs by UHPLC-UV-HRMS method. The format is ADME, Macaca fascicularis, microsome. A digest of the protocol:
(§1)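 Preparative incubation: substrate 20 µM with liver microsomes (2 mg/mL) of the listed species in 0.1 M potassium phosphate, pH 7.5, with MgCl2 3.3 mM and NADPH 1.3 mM. Run at 37°C in a shaking water bath and stopped with an equal volume of CH3CN. Products were fractionated by HPLC and quantified by qNMR in d6-DMSO.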
(In general: Liver microsomes are vesicles of endoplasmic reticulum, rich in cytochrome P450 enzymes.)

A short description of data set [2]: Apparent permeability across RRCK cells after 1.5 hrs. The class given is ADME, cell-based, Canis lupus familiaris, MDCKII-LE. As to conditions: dog, MDCK.
Data set [3] in a line: Drug metabolism in cynomolgus monkey liver microsomes assessed as 5-(Hydroxymethyl)-7-(3-(hydroxymethyl)-1-methyl-5-(5-(trifluoromethyl)pyridin-2-yl)-1H-pyrazol-4-yl)-2-methylimidazo-[5,1-f ][1,2,4]triazin-4(3H)-one formation at 20 uM after 1.2 hrs by UHPLC-UV-HRMS method. The format is ADME, Macaca fascicularis, microsome. An outline of the steps:
as §1

The nature of data set [4]: Drug metabolism in cynomolgus monkey liver microsomes assessed as 7-(1,3-Dimethyl-5-(5-(trifluoromethyl)pyridin-2-yl)-1H-pyrazol-4-yl)-5-(hydroxymethyl)-2-methylimidazo[5,1-f ][1,2,4]triazin-4(3H)-one formation at 20 uM after 1.2 hrs by UHPLC-UV-HRMS method. The class given is ADME, Macaca fascicularis, microsome. A digest of the protocol: as §1
The nature of data set [5]: Drug metabolism in cynomolgus monkey liver microsomes assessed as 7-(3-(Hydroxymethyl)-1-methyl-5-(5-(trifluoromethyl)pyridin-2-yl)-1H-pyrazol-4-yl)-2,5-dimethylimidazo[5,1-f ][1,2,4]triazin-4(3H)-one formation at 20 uM after 1.2 hrs by UHPLC-UV-HRMS method. The format is ADME, Macaca fascicularis, microsome. A digest of the protocol:
as §1

The nature of data set [6]: Metabolic stability in human hepatocytes at 1 uM after 0.5 to 4 hrs by HPLC-HRMS method. The class given is ADME, cell-based, Hepatocyte. A digest of the protocol: (§2)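 Compound at 1 µM was dried from d6-DMSO and redissolved in Williams E medium. Pooled human hepatocytes were added at 680000 cells/mL. Samples were quenched in water/CH3CN (2:1) with 2% formic acid and clozapine as internal standard, then analysed by HPLC-HRMS in positive-ion full scan. k came from the slope of ln peak-area ratio versus time; CLint = k / cell concentration. Non-specific binding was not measured.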

Data set [7] can be described thus: Drug metabolism in hamster liver microsomes assessed as 7-(1,3-Dimethyl-5-(4-(trifluoromethyl)phenyl)-1H-pyrazol-4-yl)-5-(methoxymethyl)-2-methyl-4-oxo-3,4-dihydroimidazo[5,1-f ][1,2,4]-triazine 1-oxide formation at 20 uM after 1 hr by UHPLC-UV-HRMS method. The format is ADME, microsome. To be noted: cricetinae. An outline of the steps: as §1
A short description of data set [8]: Drug metabolism in hamster liver microsomes assessed as 7-(3-(Hydroxymethyl)-5-(4-(trifluoromethyl)phenyl)-1H-pyrazol-4-yl)-5-(methoxymethyl)-2-methylimidazo[5,1-f ][1,2,4]triazin-4(3H)-one formation at 20 uM after 1 hr by UHPLC-UV-HRMS method. As to conditions: cricetinae. The class given is ADME, microsome. A digest of the protocol: as §1
Data set [9] in a line: Drug metabolism in hamster liver microsomes assessed as 5-(Methoxymethyl)-2-methyl-7-(3-methyl-5-(4-(trifluoromethyl)-phenyl)-1H-pyrazol-4-yl)imidazo[5,1-f ][1,2,4]triazin-4(3H)-one formation at 20 uM after 1 hr by UHPLC-UV-HRMS method. The class given is ADME, microsome. To be noted: cricetinae. An outline of the steps:
as §1

Data set [10] is described as follows: Drug metabolism in hamster liver microsomes assessed as 5-(Hydroxymethyl)-2-methyl-7-(3-methyl-5-(4-(trifluoromethyl)-phenyl)-1H-pyrazol-4-yl)imidazo[5,1-f ][1,2,4]triazin-4(3H)-one formation at 20 uM after 1 hr by UHPLC-UV-HRMS method. The class given is ADME, microsome. As to conditions: cricetinae. A digest of the protocol:
as §1

A short description of data set [11]: Intrinsic clearance in human hepatocytes assessed per million cells at 1 uM after 0.5 to 4 hrs by HPLC-HRMS method. The format is ADME, cell-based, Hepatocyte. As to conditions: human hepatocytes, read-out: CLH. An outline of the steps: as §2
Data set [12] in a line: Drug metabolism in hamster liver microsomes assessed as 7-(5-(6-Methoxypyridin-3-yl)-3-methyl-1H-pyrazol-4-yl)-2,5-dimethylimidazo[5,1-f ][1,2,4]triazin-4(3H)-one formation at 20 uM after 1.5 hrs by UHPLC-UV-HRMS method. The class given is ADME, microsome. To be noted: cricetinae. A digest of the protocol:
as §1

Data set [13] in a line: Drug metabolism in hamster liver microsomes assessed as 5-(Hydroxymethyl)-7-(5-(6-methoxypyridin-3-yl)-1,3-dimethyl-1H-pyrazol-4-yl)-2-methylimidazo[5,1-f ][1,2,4]triazin-4(3H)-one formation at 20 uM after 1.5 hrs by UHPLC-UV-HRMS method. The format is ADME, microsome. To be noted: cricetinae. A digest of the protocol: as §1
The nature of data set [14]: Drug metabolism in hamster liver microsomes assessed as 5-(Hydroxymethyl)-7-(5-(6-methoxypyridin-3-yl)-3-methyl-1Hpyrazol-4-yl)-2-methylimidazo[5,1-f ][1,2,4]triazin-4(3H)-one formation at 20 uM after 1.5 hrs by UHPLC-UV-HRMS method. The format is ADME, microsome. As to conditions: cricetinae. An outline of the steps: as §1
Data set [15] can be described thus: Drug metabolism in hamster liver microsomes assessed as 7-(5-(6-Hydroxypyridin-3-yl)-3-methyl-1H-pyrazol-4-yl)-2,5-dimethylimidazo[5,1-f ][1,2,4]triazin-4(3H)-one formation at 20 uM after 1.5 hrs by UHPLC-UV-HRMS method. The class given is ADME, microsome. To be noted: cricetinae. A digest of the protocol:
as §1

For data set [16], the system named is Liver. Nature of the data set: Drug metabolism in human liver microsomes assessed as 5-(5-((2-Hydroxycyclopentyl)methyl)-4,5,6,7-tetrahydropyrazolo-[1,5-a]pyrazin-3-yl)-7-methylimidazo[5,1-f][1,2,4]triazin-4(3H)-one diastereomer 1 formation at 20 uM after 1.5 hrs by UHPLC-UV-HRMS method. The class given is ADME, microsome. An outline of the steps:
as §1

Data set [17] has as its system Liver. Description: Drug metabolism in human liver microsomes assessed as 5-(5-((2-Hydroxycyclopentyl)methyl)-4,5,6,7-tetrahydropyrazolo-[1,5-a]pyrazin-3-yl)-7-methylimidazo[5,1-f][1,2,4]triazin-4(3H)-one diastereomer 2 formation at 20 uM after 1.5 hrs by UHPLC-UV-HRMS method. The class given is ADME, microsome. An outline of the steps: as §1
The nature of data set [18]: Drug level in cynomolgus monkey liver microsomes treated with 5-(Difluoromethyl)-7-(1,3-dimethyl-5-(4-(trifluoromethyl)phenyl)-1H-pyrazol-4-yl)-2-methylimidazo[5,1-f ][1,2,4]triazin-4(3H)-one at 20 uM after 1.5 hrs by UHPLC-UV-HRMS method. The class given is ADME, Macaca fascicularis, microsome. A digest of the protocol:
as §1

The nature of data set [19]: Drug metabolism in rabbit liver microsomes assessed as 7-(1,3-Dimethyl-5-(3-methyl-4-(trifluoromethyl)phenyl)-1H-pyrazol-4-yl)-5-(hydroxymethyl)-2-methylimidazo[5,1-f ][1,2,4]triazin-4(3H)-one formation at 20 uM after 1 hr by UHPLC-UV-HRMS method. The format is ADME, Oryctolagus cuniculus, microsome. An outline of the steps: as §1
The nature of data set [20]: Drug metabolism in rabbit liver microsomes assessed as 5-(Hydroxymethyl)-7-(5-(3-(hydroxymethyl)-4-(trifluoromethyl)phenyl)-1,3-dimethyl-1H-pyrazol-4-yl)-2-methylimidazo[5,1-f ][1,2,4]triazin-4(3H)-one formation at 20 uM after 1 hr by UHPLC-UV-HRMS method. The format is ADME, Oryctolagus cuniculus, microsome. A digest of the protocol: as §1
A short description of data set [21]: Drug metabolism in rabbit liver microsomes assessed as 5-(Hydroxymethyl)-7-(3-(hydroxymethyl)-1-methyl-5-(3-methyl-4-(trifluoromethyl)phenyl)-1H-pyrazol-4-yl)-2-methylimidazo[5,1-f ][1,2,4]triazin-4(3H)-one formation at 20 uM after 1 hr by UHPLC-UV-HRMS method. The class given is ADME, Oryctolagus cuniculus, microsome. An outline of the steps: as §1
Data set [22] in a line: Drug metabolism in rabbit liver microsomes assessed as 7-(5-(3-(Hydroxymethyl)-4-(trifluoromethyl)phenyl)-1,3-dimethyl-1H-pyrazol-4-yl)-2,5-dimethylimidazo[5,1-f ][1,2,4]triazin-4(3H)-one formation at 20 uM after 1 hr by UHPLC-UV-HRMS method. The class given is ADME, Oryctolagus cuniculus, microsome. An outline of the steps:
as §1

Data set [23] in a line: Drug metabolism in rabbit liver microsomes assessed as 4-(2,5-Dimethyl-4-oxo-3,4-dihydroimidazo[5,1-f ][1,2,4]triazin-7-yl)-1-methyl-5-(3-methyl-4-(trifluoromethyl)phenyl)-1H-pyrazole-3-carboxylic acid formation at 20 uM after 1 hr by UHPLC-UV-HRMS method. The format is ADME, Oryctolagus cuniculus, microsome. An outline of the steps: as §1
Data set [24] can be described thus: Drug metabolism in rabbit liver microsomes assessed as 7-(3-(Hydroxymethyl)-5-(3-(hydroxymethyl)-4-(trifluoromethyl)-phenyl)-1-methyl-1H-pyrazol-4-yl)-2,5-dimethylimidazo[5,1-f ]-[1,2,4]triazin-4(3H)-one formation at 20 uM after 1 hr by UHPLC-UV-HRMS method. The format is ADME, Oryctolagus cuniculus, microsome. An outline of the steps: as §1

Each structure is given as a SMILES string.

`Cc1nn2c(-c3c(C)nn(C)c3-c3ccc(C(F)(F)F)cn3)nc(C)c2c(=O)[nH]1`: the Drug metabolism result in data set [1], in data set [3], in data set [4] and in data set [5] was “Metabolite_Detected” in each case. The Papp at 1.5 h in data set [2] is 16 ×10⁻⁶ cm/s. For the same compound, the Stability entry in data set [6] is given as “Stable”.

For `COCc1nc(-c2c(C)nn(C)c2-c2ccc(C(F)(F)F)cc2)n2nc(C)[nH]c(=O)c12`, the apparent permeability coefficient (Papp) at 1.5 h in data set [2] was determined as 13 ×10⁻⁶ cm/s. The Drug metabolism entry in [7], in [8], in data set [9] and in data set [10] was “Metabolite_Detected” throughout. The hepatocyte CLint at 1 µM in [11] was 4.7 µL/min/1e6 cells.

Turning to `COc1ccc(-c2c(-c3nc(C)c4c(=O)[nH]c(C)nn34)c(C)nn2C)cn1`, the Drug metabolism entry in data set [12], in data set [13], in data set [14] and in data set [15] was “Metabolite_Detected” throughout. For the same compound, the Stability entry in [6] is reported as “Stable”.

`Cc1nc(-c2cnn3c2CN(CC2CCCC2)CC3)c2c(=O)[nH]cnn12`: the Drug metabolism result in the data set with Liver [16] and in the data set with Liver [17] was “Metabolite_Detected” in each case. The Papp at 1.5 h in [2] came out at 24 ×10⁻⁶ cm/s. In data set [11], the hepatocyte CLint at 1 µM came out at 16 µL/min/1e6 cells.

In the case of `Cc1nn2c(-c3c(CO)nn(C)c3-c3ccc(C(F)(F)F)cc3)nc(C(F)F)c2c(=O)[nH]1`, in [2], the apparent permeability coefficient (Papp) at 1.5 h was determined as 6.3 ×10⁻⁶ cm/s. For the same compound, the hepatocyte CLint at 1 µM in data set [11] stood at 5.5 µL/min/1e6 cells. In addition, the Drug metabolism result in data set [18] was “Metabolite_Detected”.

`Cc1nn2c(-c3c(C)nn(C)c3-c3ccc(C(F)(F)F)c(C)c3)nc(C)c2c(=O)[nH]1`: the Drug metabolism result in [19], in [20], in data set [21], in [22], in data set [23] and in data set [24] was “Metabolite_Detected” throughout. The Papp at 1.5 h in data set [2] was found to be 28 ×10⁻⁶ cm/s. In addition, the hepatocyte CLint at 1 µM in [11] was determined as 19 µL/min/1e6 cells.

The values are drawn from ChEMBL document CHEMBL4043302, “Lead Diversification at the Nanomole Scale Using Liver Microsomes and Quantitative Nuclear Magnetic Resonance Spectroscopy: Application to Phosphodiesterase 2 Inhibitors” (J Med Chem, 2018).
